Reference: ChEMBL document CHEMBL3407478, “Development of a series of aryl pyrimidine kynurenine monooxygenase inhibitors as potential therapeutic agents for the treatment of Huntington's disease” (J Med Chem, 2015)

Columns and labels:
[1] = Tmax in Sprague-Dawley rat CSF at 10 mg equivalents/kg, po after 0.25 to 12 hrs; format: ADME, organism-based, Cerebrospinal fluid
Outline: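 Fed male Sprague-Dawley rats given a single oral dose of 10 mg equiv/kg as 2 mg equiv/mL in 10% hydroxypropyl-β-cyclodextrin. Plasma, CSF, kidney, liver, and cortex and striatum from nonperfused brains sampled from 0.25 to 12 h.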

[2] = test system: Plasma; assay: Dose normalized Cmax in Sprague-Dawley rat plasma at 10 mg equivalents/kg, po after 0.25 to 12 hrs; format: ADME, organism-based; conditions: in vivo
Outline: (§1)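 Male Sprague-Dawley rats given a single oral dose of 10 mg equiv/kg as a 2 mg equiv/mL solution in 10% hydroxypropyl-β-cyclodextrin. Plasma, liver, kidney, cortex, striatum and CSF levels were measured from 0.25 to 12 h. Brain tissue was taken from nonperfused brains. CSF AUCN covers 0–8 h because the elimination phase was undefined.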

[3] = test system: Liver; assay: Dose normalized AUC (0 to infinity) in Sprague-Dawley rat liver at 10 mg equivalents/kg, po after 0.25 to 12 hrs; format: ADME, organism-based; conditions: in vivo; outline: as §1
[4] = Half life in Sprague-Dawley rat plasma at 12 mg equivalents/kg, po; format: ADME, cell-free
[5] = test system: Rattus norvegicus; assay: Inhibition of KMO in Sprague-Dawley rat brain assessed as time duration for elevation in kynurenine plasma level at 10 mg/kg, po by […] analysis; format: functional
[6] = test system: Rattus norvegicus; assay: Inhibition of KMO in Sprague-Dawley rat plasma assessed as time duration for elevation in kynurenic acid plasma level at 10 mg/kg, po by […] analysis; format: functional
Outline: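 Sprague-Dawley rats given a single 10 mg/kg oral dose. KYN, 3-HK, KYNA and AA were quantified in plasma by LC-MS/MS at multiple time points.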

[7] = test system: Rattus norvegicus; assay: Inhibition of KMO in Sprague-Dawley rat striatum brain microdialysate assessed as time duration for elevation in kynurenic acid level at 10 mg/kg, po by […] analysis; format: functional
Outline: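 Freely moving Sprague-Dawley rats given 10 mg/kg po, with a microdialysis probe implanted in the striatum. Dialysate was sampled over 0–240 min for free compound and for KYN, KYNA, AA and 3-HK, quantified by LC-MS/MS. Metabolite changes were compared with t = 0 min by 2-way ANOVA.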

In the case of O=C(O)c1cc(-c2ccc(OC3CC3)c(Cl)c2)ncn1, the Tmax [1] is reported as 0.5 h, the Cmax/dose [2] is reported as 2.6 µM·kg/mg and the AUC/dose [3] is reported as 20 µM·kg·h/mg. For the same compound, the half-life [4] was 2.4 h, the Time [5] was “>=4 hr” and the Time [6] was 8 h. The Time [7] was 60 min.
